Screens deposited in PubChem BioAssay by The Scripps Research Institute Molecular Screening Center.
CHRM4 PAM: human M4 muscarinic receptor positive allosteric modulators, primary screen, CHO-K1 cells, Fluo-8 calcium fluorescence; Muscarinic acetylcholine receptor M4 (Homo sapiens), P08173; CHO-K1 hM4/Gqi5, ACh EC20; 0% = ACh EC20, 100% = maximal ACh; activation, % at 3 µM; 360,000 tested, 0.4% active; AID 624126, 2012;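 active means activation above its plate's cutoff, the mean activation of sample wells plus 3 SD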
M5 antag: human M5 muscarinic receptor antagonists, primary screen, CHO cells, Fluo-8 calcium fluorescence | AID 624040, 2012 | inhibition, % at 3 µM | CHO-hM5 cells, ACh EC80 | Muscarinic acetylcholine receptor M5 (Homo sapiens), P08912 | 360,000 tested, 0.59% active;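 active means inhibition above a per-plate cutoff, the mean of that plate's test compounds plus 3 SD, cut at about 27% in these data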
Target sequence (P08912 whole entry, looked up): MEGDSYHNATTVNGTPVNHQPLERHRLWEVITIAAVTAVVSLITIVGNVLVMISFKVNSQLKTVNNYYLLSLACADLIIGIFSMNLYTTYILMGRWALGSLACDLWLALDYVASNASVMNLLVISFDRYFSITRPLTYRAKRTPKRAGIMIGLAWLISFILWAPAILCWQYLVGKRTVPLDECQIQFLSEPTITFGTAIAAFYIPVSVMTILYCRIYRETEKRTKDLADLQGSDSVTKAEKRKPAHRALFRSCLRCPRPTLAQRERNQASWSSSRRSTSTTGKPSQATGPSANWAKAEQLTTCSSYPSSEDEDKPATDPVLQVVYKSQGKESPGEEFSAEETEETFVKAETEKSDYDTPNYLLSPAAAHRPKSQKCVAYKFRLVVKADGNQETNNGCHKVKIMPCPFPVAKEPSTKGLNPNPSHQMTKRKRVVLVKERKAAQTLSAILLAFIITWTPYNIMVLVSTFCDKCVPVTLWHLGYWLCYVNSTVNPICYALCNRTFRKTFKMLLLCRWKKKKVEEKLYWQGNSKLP
M5 ag: human M5 muscarinic receptor agonists, primary screen, CHO-K1 cells, Fluo-8 calcium fluorescence; Muscarinic acetylcholine receptor M5 (Homo sapiens), P08912; CHO-K1 hM5 cells; 0% DMSO wells, 100% maximal acetylcholine response; activation, % at 3 µM; 360,000 tested, 0.19% active; AID 624037, 2012;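 active means activation above the run's mean over test compounds plus 3 SD, cut at about 23% in these data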;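 further: signal is peak over basal fluorescence ratio across the kinetic read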
M4 antag: human M4 muscarinic receptor antagonists, primary screen, CHO cells, Fluo-8 calcium fluorescence. CHO-hM4 cells, ACh EC80. inhibition, % at 3 µM. 360,000 tested, 0.73% active. AID 624125, 2012;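 active means inhibition above its plate's cutoff, the mean inhibition of sample wells plus 3 SD, cut at about 27% in these data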
M5 PAM: human M5 muscarinic receptor positive allosteric modulators, primary screen, CHO-K1 cells, Fluo-8 calcium fluorescence; Muscarinic acetylcholine receptor M5 (Homo sapiens), P08912; CHO-K1 hM5, ACh EC20 PAM; 0% = ACh EC20, 100% = ACh EC100; activation, % at 3 µM; 360,000 tested, 0.3% active; AID 624038, 2012;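 active means activation above the run cutoff, the mean activation of all test compounds plus 3 SD, cut at about 18% in these data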
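Assay system – human M5 receptor in CHO-K1 cells · Read-out – % activation, ACh-normalized · Technique – Fluo-8 calcium fluorescence · Dosing – single-point, 3 µM nominal · Incubation – Fluo-8 loading 80 min at 37 °C plus 30 min room temperature · Repeats – singlicate, one well per test compound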
M4 ag: human M4 muscarinic receptor agonists, primary screen, CHO-K1 cells, Fluo-8 calcium fluorescence; 360,000 tested, 0.14% active; Muscarinic acetylcholine receptor M4 (Homo sapiens), P08173; activation, % at 3 µM; CHO-K1 hM4/Gqi5; vehicle 0%, full acetylcholine response 100%; AID 624127, 2012;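 active means activation above the run mean over all test wells plus 3 SD, cut at about 32% in these data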;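 further: peak over basal fluorescence ratio per well then scaled between controls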
Each line names hits and unclear results; the compound was inactive in the other large screens. A selection: hits, their analogues and other compounds. The true share with any hit is near 1.8%.

CCn1cc(-c2csc(N)n2)c(C)n1	none
O=C(O)CSCC(=O)N1N=C2/C(=C/c3ccccc3)CCCC2C1c1ccccc1 (configuration not stated)	CHRM4 PAM 16
Cc1ccc2oc(C(=O)Nc3ccc(S(=O)(=O)Nc4onc(C)c4C)cc3)c(C)c2c1	M5 PAM 48
Nc1cccc(-c2csc(-n3ncc(C(=O)O)c3C(F)(F)F)n2)c1	CHRM4 PAM 17
CC1(C)NC(=O)N(CC(=O)OCC(=O)Nc2cccc(F)c2)C1=O	M5 PAM 37
O=C(NCCCN1CCCC1=O)C1CCN(S(=O)(=O)c2cccc(Cl)c2Cl)CC1	none
CSc1sc(C(=O)NCC2CC2)c2c1S(=O)(=O)N(C)c1ccccc1-2	none
Cc1ccc(SCC(=O)NC(=O)NC2CCCC2)c(C)c1	none
CNC(=O)CSc1nnc(-c2ccco2)n1-c1ccc(C)cc1	none
CN(Cc1ccccc1O)CC1CCCN(CCc2ccc(Cl)cc2)C1 (configuration not stated)	M4 antag 37.4
OCC1CCCN(c2nc(CN3CCCCC3)nc3scc(-c4ccccc4)c23)C1 (configuration not stated)	none
COc1ccc(S(=O)(=O)N(C)C[C@H]2OCc3cnnn3CCCC(=O)N([C@H](C)CO)C[C@@H]2C)cc1	none
CN(C)c1ccc(C=Cc2nccc3ccccc23)cc1	M5 antag 29, M5 ag 29, M4 ag 36
C(#Cc1ccccc1)C[N+]1(CC#Cc2ccccc2)CCCCC1	M5 antag 42.8, M4 antag 32.6
COc1ccccc1Cn1c(=O)[nH]c2cccnc21	M5 PAM 41.1
C/C(=N\NC(N)=S)c1ccc(Cl)s1	none
O=C(Nc1ccc([N+](=O)[O-])cc1)Nc1ccc(Cl)cc1F	M5 antag 40.7
O=C(O)c1cc(S(=O)(=O)N2CCN(C(=O)c3ccco3)CC2)c(Cl)cc1Cl	CHRM4 PAM 14
COc1ccccc1N=C1NC(=O)/C(=C/c2ccc(N(C)C)cc2)S1	M5 antag 36, M5 ag 51
CC(=O)c1ccc(N2CCN(C(=O)c3ccc(Cl)c(NC4=NC5CS(=O)(=O)CC5S4)c3)CC2)cc1 (configuration not stated)	CHRM4 PAM 48, M5 antag 29, M5 PAM 21
CN1CCC(=C2c3ccccc3Sc3ccccc32)CC1	M5 antag 99, M4 antag 99
COc1ccc(C(CNC(=O)c2cccc(NS(=O)(=O)c3ccc(C)c(F)c3)c2)N(C)C)cc1 (configuration not stated)	none
CN(C)CCCOC(=O)N1c2ccccc2C=Cc2ccccc21	M5 antag 80.8, M4 antag 66.6
Cc1ccc(C)c(NC(=O)CC2Oc3ccccc3NC2=O)c1 (configuration not stated)	none
CCCC(C(=O)NC(C)(C)CC)N(Cc1ccco1)C(=O)CNS(=O)(=O)c1ccccc1 (configuration not stated)	none
Cc1ccc(S(=O)(=O)N2CCC(C(N)=O)CC2)cc1C(=O)NC1CCCCC1	CHRM4 PAM 20.6
CCc1ccc(OCc2nnc(SCc3ccc(C(=O)O)cc3)o2)cc1	CHRM4 PAM 27
O=C(O)c1ccc(CSc2nnc(COc3ccccc3)o2)cc1	none
Cc1noc(C)c1COc1ccc(CC(=O)NCCc2ccccn2)cc1	none
CCn1c(Cc2ccccc2)n[nH]c1=S	none
CC(C)Nc1ccc(C(CC(N)=O)NC(=O)c2ccccc2)cc1[N+](=O)[O-] (configuration not stated)	none
